Screening results as filed in PubChem.
APP 5'UTR act: activators of APP 5'UTR luciferase reporter, primary screen, SH-SY5Y cells | SH-SY5Y APP 5'UTR luciferase reporter, luminescence; zero percent = DMSO vehicle wells | activation, % at 2 µM | hit rate 1% among 190,000 | AID 1276, 2008;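 active means activation above a set limit, based on mean plus 3 SD of controls, cut at about 140% in these data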
STAT1 activator: STAT1 signaling activators, primary screen, cell-based, HTS, luciferase reporter; hit rate 2.6% among 200,000; activation (% of control), % at 5.5 µM; AID 932, 2007; NIH 3T3 STAT1-luciferase reporter, IFN-gamma, luminescence; 100% = IFN-gamma alone, no compound;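 active means activation above the screen-wide mean activation plus 3 SD, cut at about 130% in these data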;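 further: raw ratio to IFN-gamma control signal so 100% means no change and 0% no light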
FLuc inhib CS: firefly luciferase enzyme inhibitors, primary screen, artefact control for luciferase-based inhibitor screens, biochemical, luminescence, ATPLite. hit rate 1.5% among 200,000. inhibition, % at 10 µM. AID 1006, 2008. 10 min;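 active means inhibition above about 50% when tested at 10 µM, limit read from the data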
Target sequence (P08659 whole entry, looked up): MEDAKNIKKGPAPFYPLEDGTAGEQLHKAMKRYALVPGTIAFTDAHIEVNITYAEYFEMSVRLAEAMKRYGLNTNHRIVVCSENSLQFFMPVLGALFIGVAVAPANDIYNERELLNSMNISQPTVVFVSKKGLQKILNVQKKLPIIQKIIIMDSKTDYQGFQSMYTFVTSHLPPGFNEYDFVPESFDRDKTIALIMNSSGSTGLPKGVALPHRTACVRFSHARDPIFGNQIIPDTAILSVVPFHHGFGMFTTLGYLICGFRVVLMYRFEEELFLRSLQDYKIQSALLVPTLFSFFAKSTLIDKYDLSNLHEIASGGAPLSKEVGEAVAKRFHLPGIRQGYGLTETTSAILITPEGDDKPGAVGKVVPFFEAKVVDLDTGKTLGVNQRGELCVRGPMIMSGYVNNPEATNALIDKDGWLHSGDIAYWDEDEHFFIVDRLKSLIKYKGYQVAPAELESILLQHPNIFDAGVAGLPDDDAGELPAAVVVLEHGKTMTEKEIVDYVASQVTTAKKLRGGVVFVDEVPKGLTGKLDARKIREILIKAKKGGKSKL
NF-kB expr up: activators of NF-kB expression in neurons, primary screen, cell-based, HTS. hit rate 1.6% among 190,000. fold change at 12.5 µM. human neuronal cells, NF-kB reporter expression; hits give high values; in the data active means fold change above about 3.3
FLuc stim CS: FLuc activators, initial screening, artefact control for FLuc-dependent activation tests, biochemical, ATPlite luminescence; Luciferin 4-monooxygenase (Photinus pyralis), P08659; ATPlite luciferase biochemical, 10 min; 0 = ATP-free wells, 1 = DMSO control; activation factor at 10 µM; 200,000 tested, under 10 active;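 active means luciferase activation factor, scaled between plate controls, of at least 2 with compound at 10 µM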
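System: Luciferase/luciferin detection reagent, cell-free biochemical luciferase assay | Medium: PBS buffer for ATP | Dosing: Test compounds dosed from 2 mM stocks in 100% DMSO | Timing: 10 min at ambient temperature | Signal: Luminescence measurement of luciferase light output | Evaluation: Luciferase activation, seen as luminescence increase over controls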
STAT1 act conf: STAT1 signaling activators, confirmation, cell-based, HTS, luciferase reporter. activation (% of control), % at 5.7 µM. AID 1262, 2008. hit rate 97% among 1,200. NIH 3T3 STAT1-luciferase reporter, IFN-gamma potentiation, luminescence; 100% = IFN-gamma EC80 alone, no compound. shares compounds with STAT1 activator;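 active means activation above a set limit carried over from the earlier primary STAT1 screen, cut at about 140% in these data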;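 further: simple ratio to median IFN-gamma plus DMSO wells so 0% means no light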
NFkB act STAT1ct: NF-kB reporter activators, TNF-alpha stimulated, counter-screen for STAT1 activator project, cell-based, HEK293T, luciferase luminescence. shares compounds with STAT1 activator. 100% = TNF-alpha with vehicle only. activation (% of control), % at 5.7 µM. hit rate 43% among 1,200. AID 1306, 2008;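 active means activation above the mean of solvent-only control wells plus 3 SD, set per campaign, cut at about 130% in these data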;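 further: TNF-alpha given at a submaximal dose yielding about 80% of full reporter signal; values are well signal over median control so 100% means no change and 0% no light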
STAT3 act 2: STAT3 reporter activation by STAT1 hits, confirmation, counter-screen for STAT1 activator project, U3A cells, luciferase, luminescence; shares compounds with STAT1 activator; IL-6; cells lack STAT1; 100 = IL-6 alone, no compound effect; activation (% of control), % at 5.7 µM; hit rate 46% among 1,200;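 active means activation above the solvent-only control well mean plus 3 SD, set per plate batch, cut at about 110% in these data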;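 further: 0% = no luminescence and 100% = median IL-6 plus DMSO wells; higher means more STAT3 reporter activation so hits are non-selective activators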
Numbers without * were called inactive. In the library only some 4.3% were active in any assay of this set; here they are far more common.

For O=C1c2ccccc2NC(c2ccc(O)cc2)N1/N=C/c1ccc(O)cc1 (stereo unspecified) the results were APP 5'UTR act 12, STAT1 activator 122, FLuc inhib CS 7, NF-kB expr up 1.6 and FLuc stim CS 0.9.
`CC(=O)Nc1ccc(S(=O)(=O)NC2(C(F)(F)F)C(=O)Nc3c2c(=O)[nH]c(=O)n3Cc2cccnc2)cc1` (stereo unspecified) gave APP 5'UTR act 1, STAT1 activator 105, FLuc inhib CS -5, NF-kB expr up 1.5 and FLuc stim CS 1.1.
O=C(O)c1ccc(-c2nc(-c3ccccc3)cs2)cc1 was read as APP 5'UTR act 89, STAT1 activator 157*, FLuc inhib CS 8, NF-kB expr up 2.3, FLuc stim CS 0.9, STAT1 act conf 179*, NFkB act STAT1ct 126 and STAT3 act 2 129*.
Screening Nc1c(Cl)ncnc1N/N=C/c1ccc2ccccc2n1 returned APP 5'UTR act -66, STAT1 activator 162*, FLuc inhib CS 72*, NF-kB expr up 0.41, FLuc stim CS 0.3, STAT1 act conf 161*, NFkB act STAT1ct 125 and STAT3 act 2 138*.
O=C(NCc1ccco1)c1cc2ccc(O)cc2oc1=O was read as APP 5'UTR act 11, STAT1 activator 90, FLuc inhib CS 26, NF-kB expr up 1.2 and FLuc stim CS 0.7.
Cn1/c(=N/N=C/c2ccccn2)sc2ccccc21 was read as APP 5'UTR act 114, STAT1 activator 152*, FLuc inhib CS 59*, NF-kB expr up 5.3*, FLuc stim CS 0.4, STAT1 act conf 219*, NFkB act STAT1ct 142* and STAT3 act 2 130*.
COc1ccc(Cn2c(C3CC3)nc3ccc(NC(C)=O)cc3c2=O)cc1 was read as APP 5'UTR act 142*, STAT1 activator 169*, FLuc inhib CS 3, NF-kB expr up 4.3*, FLuc stim CS 1, STAT1 act conf 213*, NFkB act STAT1ct 143* and STAT3 act 2 134*.
`Cc1ccc(-c2nc(C=Nc3ccccc3)c(O)o2)cc1` gave APP 5'UTR act 41, STAT1 activator 121, FLuc inhib CS 16, NF-kB expr up 2.2 and FLuc stim CS 0.8.
For O=C(/C=C/c1ccco1)Nc1nnc(-c2ccco2)s1 the results were APP 5'UTR act 35, STAT1 activator 121, FLuc inhib CS -2, NF-kB expr up 1.1 and FLuc stim CS 1.
Screening c1ccc(CSc2ccc(-c3cccs3)nn2)cc1 returned APP 5'UTR act 124, STAT1 activator 165*, FLuc inhib CS 66*, NF-kB expr up 4.8*, FLuc stim CS 0.3, STAT1 act conf 184*, NFkB act STAT1ct 134* and STAT3 act 2 99.
For C=CCNC(=O)c1onc(CSc2ccc(F)cc2)c1C(=O)NCCOC the results were APP 5'UTR act 6, STAT1 activator 85, FLuc inhib CS -8, NF-kB expr up 1.2 and FLuc stim CS 1.1.
For COc1ccc(/C=C/c2nc3ccccc3n2Cc2ccc(OC)c(OC)c2)cc1 the results were APP 5'UTR act 181*, STAT1 activator 184*, FLuc inhib CS 83*, NF-kB expr up 6.8*, FLuc stim CS 0.2, STAT1 act conf 183*, NFkB act STAT1ct 135* and STAT3 act 2 125*.
For CC(C)Cn1cc(Cl)c(=O)n(CC(C)C)c1=O the results were APP 5'UTR act 2, STAT1 activator 98, FLuc inhib CS 0, NF-kB expr up 1.2 and FLuc stim CS 1.
c1ccc(CSc2ncn[nH]2)nc1 was read as APP 5'UTR act 13, STAT1 activator 95, FLuc inhib CS -9, NF-kB expr up 1.4 and FLuc stim CS 1.1.
For Cc1cc(C)nc(SCc2csc(-c3ccccc3)n2)n1 the results were APP 5'UTR act 146*, STAT1 activator 169*, FLuc inhib CS 33, NF-kB expr up 4.5*, FLuc stim CS 0.7, STAT1 act conf 187*, NFkB act STAT1ct 125 and STAT3 act 2 99.
For c1ccc(Cn2c(-c3ccco3)nc3nc4ccccc4nc32)cc1 the results were APP 5'UTR act 61, STAT1 activator 152*, FLuc inhib CS 11, NF-kB expr up 2.1, FLuc stim CS 0.9, STAT1 act conf 158*, NFkB act STAT1ct 127 and STAT3 act 2 115*.
For COc1ccc(N(/N=C2\Sc3ccccc3C2=O)C(C)=O)cc1 the results were APP 5'UTR act 172*, STAT1 activator 151*, FLuc inhib CS 4, NF-kB expr up 4.8*, FLuc stim CS 1, STAT1 act conf 191*, NFkB act STAT1ct 123 and STAT3 act 2 110.
`CCCCn1cnc2sc(-c3ccccc3)cc2c1=O` gave APP 5'UTR act 0, STAT1 activator 162*, FLuc inhib CS 8, NF-kB expr up 5.9*, FLuc stim CS 0.9, STAT1 act conf 218*, NFkB act STAT1ct 150* and STAT3 act 2 111*.
CN(c1ccccc1)c1ccc(/C=N/N2CCOCC2)cc1 was read as APP 5'UTR act 97, STAT1 activator 172*, FLuc inhib CS 70*, NF-kB expr up 6.8*, FLuc stim CS 0.3, STAT1 act conf 197*, NFkB act STAT1ct 129 and STAT3 act 2 108.
For CN(C)c1ccc(C(=O)OCC(=O)c2cccs2)cc1 the results were APP 5'UTR act 103, STAT1 activator 172*, FLuc inhib CS 26, NF-kB expr up 5.2*, FLuc stim CS 0.7, STAT1 act conf 215*, NFkB act STAT1ct 123 and STAT3 act 2 104.
`O=C(O)Cn1ncc2ccccc2c1=O` gave APP 5'UTR act -16, STAT1 activator 95, FLuc inhib CS -3, NF-kB expr up 1.6 and FLuc stim CS 1.
`CCCCNC(=O)Nc1nc2ccccc2s1` gave APP 5'UTR act 148*, STAT1 activator 152*, FLuc inhib CS 24, NF-kB expr up 1.3, FLuc stim CS 0.8, STAT1 act conf 186*, NFkB act STAT1ct 128 and STAT3 act 2 116*.
For Cc1ccc(/C=N/Nc2nc3ccccc3[nH]2)s1 the results were APP 5'UTR act 135*, STAT1 activator 157*, FLuc inhib CS 72*, NF-kB expr up 3.8*, FLuc stim CS 0.3, STAT1 act conf 190*, NFkB act STAT1ct 149* and STAT3 act 2 121*.
